Reference: ChEMBL document CHEMBL1130112, “H3-receptor antagonists: synthesis and structure-activity relationships of para- and meta-substituted 4(5)-phenyl-2-[[2-[4(5)-imidazolyl]ethyl]thio]imidazoles” (J Med Chem, 1997)
Calls of active or inactive are those of the source. No cut-off for these calls is given here.

Tests used:
[1] = biological target: Histamine H3 receptor (Cavia porcellus, UniProt Q9JI35); assay: Histamine H3-antagonist potency on electrically stimulated guinea pig ileum; type: functional, tissue-based; conditions: read-out: pA2 (converted)
Procedure, shortened: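 Guinea pig (350–550 g) terminal ileum under 1 g load in Krebs Henseleit, 37 °C, O₂ 95%:CO₂ 5%, equilibrated ≥60 min; transmural stimulation (0.1 Hz, 1 ms, submax voltage). Compounds up to 10⁻⁶ M, 30 min, then cumulative (R)-α-methylhistamine (10⁻⁹–10⁻⁶ M) inhibiting twitch, recorded isometrically. pA₂ by Schild regression; mean ± SEM of 10–12 observations.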

[2] = biological target: Histamine H3 receptor (Rattus norvegicus, UniProt Q9QYN8); assay: Inhibition of [3H]NAMHA binding to rat brain membrane histamine H3-receptor
[3] = dissociation constant corresponding to the 4(5)-alkylimidazole; type: ADME; conditions: read-out: pKa,1
Procedure, shortened: (§1)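 pH-metric titration at 25.0 ± 0.1 °C with 0.15 M KCl, samples 0.5–4 mM; for poorly water-soluble compounds, values from 15–60 wt % methanol/water with Yasuda–Shedlovsky extrapolation; refined by nonlinear least squares.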

[4] = LogP of the free base (neutral species).; type: physicochemical; conditions: octanol/water
Procedure, shortened: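 pH-metric method: octanol/water titrations with Bjerrum plots, 0.15 M KCl ionic strength, 25.0 ± 0.1 °C, samples 0.5–4 mM; constants refined by nonlinear least squares.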

[5] = dissociation constant corresponding to the 4(5)-phenyl-2-thiomidazole; type: ADME; conditions: read-out: pKa,2; procedure, shortened: as §1
[6] = biological target: Histamine H3 receptor (Cavia porcellus) (UniProt Q9JI35); assay: Compound was tested for H3-antagonist potency on electrically stimulated guinea pig ileum; Unsurmountable antagonism at concentration > 10^-7 M; type: functional, tissue-based
Chain of Histamine H3 receptor (Cavia porcellus) (Q9JI35 whole entry): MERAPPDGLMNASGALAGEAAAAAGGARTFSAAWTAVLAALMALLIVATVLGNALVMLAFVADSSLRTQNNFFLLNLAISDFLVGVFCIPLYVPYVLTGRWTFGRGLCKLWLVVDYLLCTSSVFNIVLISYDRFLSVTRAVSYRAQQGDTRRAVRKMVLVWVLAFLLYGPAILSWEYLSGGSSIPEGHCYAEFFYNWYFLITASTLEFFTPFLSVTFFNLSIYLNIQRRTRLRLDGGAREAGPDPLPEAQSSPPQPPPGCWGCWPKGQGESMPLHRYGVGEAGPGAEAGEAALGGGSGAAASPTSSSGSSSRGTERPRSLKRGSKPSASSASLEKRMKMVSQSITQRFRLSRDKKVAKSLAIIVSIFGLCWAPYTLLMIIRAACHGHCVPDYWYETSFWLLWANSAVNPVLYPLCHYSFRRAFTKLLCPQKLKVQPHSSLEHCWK

Chain of Histamine H3 receptor (Rattus norvegicus, UniProt Q9QYN8) (Q9QYN8 whole entry): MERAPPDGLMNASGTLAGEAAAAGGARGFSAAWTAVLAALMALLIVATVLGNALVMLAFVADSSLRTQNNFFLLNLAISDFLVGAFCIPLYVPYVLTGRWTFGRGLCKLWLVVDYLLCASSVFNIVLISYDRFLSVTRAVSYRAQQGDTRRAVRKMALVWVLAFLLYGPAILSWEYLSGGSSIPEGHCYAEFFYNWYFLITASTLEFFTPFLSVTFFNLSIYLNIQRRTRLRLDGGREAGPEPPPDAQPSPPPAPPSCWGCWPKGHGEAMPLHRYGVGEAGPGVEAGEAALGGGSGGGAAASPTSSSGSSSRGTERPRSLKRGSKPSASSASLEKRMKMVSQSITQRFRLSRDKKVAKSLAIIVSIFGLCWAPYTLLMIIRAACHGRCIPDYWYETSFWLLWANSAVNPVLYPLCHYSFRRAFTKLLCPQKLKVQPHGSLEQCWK
Chain of Histamine H3 receptor (Cavia porcellus, UniProt Q9JI35) (Q9JI35 whole entry): as the sequence (Q9JI35 whole entry) above

SMILES	Kb [1]	Ki [2]	pKa [3]	logP [4]	pKa [5]	pA2 [6]
CN(C)c1ccc(-c2c[nH]c(SCCc3c[nH]cn3)n2)cc1	52.5 nM	29.5 nM	–	–	–	–
O=[N+]([O-])c1cccc(-c2c[nH]c(SCCc3c[nH]cn3)n2)c1	3.47 nM	30.9 nM	3.21	2.43	6.89	–
c1ccc(-c2cnc(SCCc3c[nH]cn3)[nH]2)cc1	6.46 nM	14.1 nM	4.28	2.62	7.07	–
CCCc1ccc(-c2c[nH]c(SCCc3c[nH]cn3)n2)cc1	–	39.8 nM	4.34	4.09	7.03	inactive
CCCOc1cccc(-c2c[nH]c(SCCc3c[nH]cn3)n2)c1	–	9.33 nM	4.04	3.7	7.04	inactive
O=S(=O)(Oc1ccc(-c2cnc(SCCc3c[nH]cn3)[nH]2)cc1)c1ccccc1	50.1 nM	2.95 nM	3.84	3.72	6.93	–
O=[N+]([O-])c1ccc(-c2cnc(SCCc3c[nH]cn3)[nH]2)cc1	16.2 nM	52.5 nM	3.13	2.75	6.94	–
CCCCOc1ccc(-c2cnc(SCCc3c[nH]cn3)[nH]2)cc1	148 nM	–	4.3	4.11	7.06	–
Brc1cccc(-c2cnc(SCCc3c[nH]cn3)[nH]2)c1	7.76 nM	14.1 nM	3.9	3.76	7.08	–
Clc1ccc(-c2c[nH]c(SCCc3c[nH]cn3)n2)cc1	1.35 nM	35.5 nM	4.12	3.66	7.1	–
NC(=O)c1ccc(-c2c[nH]c(SCCc3c[nH]cn3)n2)cc1	117 nM	28.2 nM	3.63	1.4	7.07	–
NC(=O)c1cccc(-c2cnc(SCCc3c[nH]cn3)[nH]2)c1	145 nM	16.2 nM	4.01	1.61	7.05	–
